Measured values from PubChem BioAssay.
Inconclusive results are not listed.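 How the source made its calls, unless noted: active means viability at or below 27.92% in each of two runs, the all-compound median minus 4 SD; inconclusive means no clear call, values can overlap the other calls; inactive means the rest.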

Columns and labels:
[1] = S. cerevisiae growth inhibition in permissive medium (OD615), pilot counter-assay for S. cerevisiae lifespan shortening project, permissive growth control (AID 705;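 active means growth inhibition above 25% in both replicates, a cutoff set 3 SD above the mean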); settings: OD615, 24 h, at 10 µM, stronger effect = higher value
Summary of the method: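 Material: engineered DeaD yeast; compound dosing: one dose 10 µM, DMSO 0.25% final; measure: yeast growth inhibition indicated by reduced 24 h OD615; detection: OD615 turbidity read; incubation: cells pre-grown 4 h, then 24 h compound exposure, 30 °C humidified; medium: permissive synthetic complete medium with raffinose and galactose carbon sources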

[2] = S. cerevisiae growth inhibition in restrictive medium, OD615, pilot screen, restrictive growth control, yeast lifespan reduction project (AID 706;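 active means growth inhibition above a set limit, 3 SD over mean compound inhibition, in both replicates, cut at about 43% in these data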;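 further: modified DeaD lifespan yeast strain shifted to restrictive glucose medium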); settings: OD615, 48 h, at 10 µM, stronger effect = higher value
Summary of the method: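 material = engineered S. cerevisiae DeaD strain | medium = glucose-based CSMM-D restrictive medium | times = 4 h pre-incubation, 48 h exposure at 30 °C | technique = OD615 absorbance reading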

[3] = doxorubicin toxicity protection in MRP-1 cells – H69AR cells, CellTiter-Glo, duplicate, MRP-1 activator project, pilot screen (AID 807;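 active means viability increase at or above a cutoff of the median across tested compounds plus 3 SD, cut at about 8.5% in these data, passing the limit was not always enough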;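 further: compound pretreatment 18-22 h then 72 h combined with doxorubicin; 0% = doxorubicin alone and 100% = vehicle without doxorubicin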); settings: H69AR viability with doxorubicin, CellTiter-Glo luminescence; at 10 µM; stronger effect = higher value
[4] = viability of HCT116 without oncogenic beta-catenin – human colon tumor cells, pilot screen (AID 823;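 active means cell viability at or below a set limit in both duplicate runs, the limit being the all-compound median minus 4 SD, cut at about 23% in these data, passing the limit was not always enough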;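 further: 0% = wells killed by 20 µM Hyamine and 100% = untreated DMSO cell wells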); settings: HCT116 beta-catenin knockout viability, CellTiter-Glo, 60 h; at 10 µM; stronger effect = lower value
[5] = viability of PTEN-null HCT116 cells – cell-based, HCT116 clonal line, CellTiter-Glo, pilot screen (AID 824); settings: HCT116 PTEN-deleted viability, 60 h, at 10 µM, stronger effect = lower value;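 further: 0% = 20 µM Hyamine control and 100% = vehicle cell control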
[6] = RAM pathway blockade in budding yeast – dse1pr::URA3 reporter, 5-FOA selection, pilot screen (AID 869;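 active means inhibition over a set limit, the all-compound mean plus 3 SD, in both replicate runs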;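 further: 0% = DMSO wells with no growth and 100% = 10 µM 1-NA-PP1 with full growth; RAM network block rescues cells from 5-FOA so hits raise OD615 growth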); settings: S. cerevisiae dse1pr::URA3 5-FOA growth, OD615, 2 d; at 10 µM; stronger effect = higher value; strain carries analog-sensitive mutant Cbk1 kinase
[7] = RAM signaling pathway blockade in yeast – S. cerevisiae, Pdr1DBD-CYC8 efflux-inhibited sensitized strain, primary screen (AID 1298;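 active means RAM network inhibition above 8.4% in each of two replicates, 3 SD over the compound average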;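 further: 0% = DMSO untreated cells without growth and 100% = 10 µM 1-NA-PP1 full growth; higher means more yeast growth rescued from 5-FOA killing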); settings: S. cerevisiae cbk1-as DSE1-URA3 strain, 5-FOA growth OD615, 2 d; at 50 µM; stronger effect = higher value

CCn1cc(SCC(=O)NCc2ccc3c(c2)OCO3)c2ccccc21
inactive: growth inhibition [1] -9.14% | growth inhibition [2] -8.28% | viability increase [3] -1.84% | viability [4] 97.9% | viability [5] 92.7% | inhibition [6] 0.495% | RAM network inhibition [7] 3.73%

COc1ccccc1NC(=O)Nc1ccc(Br)cn1
inactive: growth inhibition [1] -10.3% | growth inhibition [2] -15.5% | viability increase [3] -2.09% | viability [4] 92.6% | viability [5] 87.7% | inhibition [6] 2.98% | RAM network inhibition [7] 8.69%

CCOC(=O)Cn1c(=O)oc2cc(S(=O)(=O)N(C)Cc3ccco3)ccc21
inactive: growth inhibition [1] -13.2% | growth inhibition [2] -14% | viability increase [3] -4.08% | viability [4] 99.9% | viability [5] 94.1% | inhibition [6] 3.37% | RAM network inhibition [7] 4.56%

Cn1nc(-c2ccc(Cl)cc2)c2cc(C(=O)NCC3CCCO3)sc21 (stereo unspecified)
inactive: growth inhibition [1] 1.54% | growth inhibition [2] 17.7% | viability increase [3] -5.84% | viability [4] 65.9% | viability [5] 60.2% | inhibition [6] -0.13% | RAM network inhibition [7] -2.54%

COc1ccc(Cl)cc1NC(=O)c1nc2nc(C)cc(C(F)F)n2n1
inactive: growth inhibition [1] -3.76% | growth inhibition [2] -10.8% | viability increase [3] -4.12% | viability [4] 94.4% | viability [5] 88.4% | inhibition [6] 2.35% | RAM network inhibition [7] 2.1%

COC(=O)c1ccc(C2c3c(oc4ccccc4c3=O)C(=O)N2CCCN2CCOCC2)cc1 (stereo unspecified)
inactive: growth inhibition [1] -2.57% | growth inhibition [2] -3.54% | viability increase [3] -4.63% | viability [4] 87.6% | viability [5] 82.9% | inhibition [6] 0.54% | RAM network inhibition [7] 0.48%

Cc1ccc(C(c2sc3ncnn3c2O)N2CCCCC2)cc1 (stereo unspecified)
inactive: growth inhibition [1] -12.7% | growth inhibition [2] -15.6% | viability increase [3] 1.87% | viability [4] 92.9% | viability [5] 101% | inhibition [6] 0.04% | RAM network inhibition [7] -0.37%

CCCC1(C(=O)O)NC(c2ccc(OC)cc2O)C2C(=O)N(c3ccc(OC)cc3)C(=O)C21 (stereo unspecified)
inactive: growth inhibition [1] -7.46% | growth inhibition [2] 1.98% | viability increase [3] -0.54% | viability [4] 95.8% | viability [5] 91.6% | inhibition [6] 1.48% | RAM network inhibition [7] 2.34%

O=C(Nc1ccc(N2CCN(C(=O)c3ccccc3)CC2)c(Cl)c1)c1ccco1
inactive: growth inhibition [1] 4.29% | growth inhibition [2] 14.1% | viability increase [3] -3.69% | viability [4] 67% | viability [5] 75.9% | inhibition [6] 3.31% | RAM network inhibition [7] 5.57%

COc1cc(C(=O)NCC(c2cccnc2)N2CCN(c3ccccc3)CC2)cc(OC)c1OC (stereo unspecified)
inactive: growth inhibition [1] -6.31% | growth inhibition [2] -10.5% | viability increase [3] -4.26% | viability [4] 98.4% | viability [5] 92.5% | inhibition [6] 2.09% | RAM network inhibition [7] 2.64%

CCOC(=O)N1CCC(NC(=O)c2cc3c(-c4ccc(Cl)cc4)nn(C)c3s2)CC1
inactive: growth inhibition [1] -2.75% | growth inhibition [2] -2.64% | viability increase [3] -5.61% | viability [4] 91.4% | viability [5] 92.1% | inhibition [6] -0.04% | RAM network inhibition [7] 2.43%

c1ccc(OCc2nnc3sc(C4COc5ccccc5O4)nn23)cc1 (stereo unspecified)
inactive: growth inhibition [1] 4.23% | growth inhibition [2] 5.81% | viability increase [3] -1.91% | viability [4] 99.4% | viability [5] 90% | inhibition [6] 2.56% | RAM network inhibition [7] 5.98%

CCCSCCCNC(=O)Cn1cc2c(n1)CCCCC2
inactive: growth inhibition [1] -3.9% | growth inhibition [2] 5.24% | viability increase [3] -2.42% | viability [4] 94% | viability [5] 93.2% | inhibition [6] -0.37% | RAM network inhibition [7] 3.05%

CCOC(=O)N1CCC(c2cc(=O)n3[nH]c(-c4ccccc4)cc3n2)CC1
inactive: growth inhibition [1] 2.9% | growth inhibition [2] -2.34% | viability increase [3] -1.16% | viability [4] 102% | viability [5] 95.3% | inhibition [6] 3.11% | RAM network inhibition [7] 9.15%

CCOC(=O)CCn1cc(F)c(=O)n(Cc2ccccc2)c1=O
inactive: growth inhibition [1] 3.69% | growth inhibition [2] 2.14% | viability increase [3] -0.3% | viability [4] 105% | viability [5] 96.1% | inhibition [6] 0.42% | RAM network inhibition [7] 1.43%

O=C(Cn1nc(-c2ccccc2)ccc1=O)Nc1ccc(N2CCN(C(=O)c3ccccc3)CC2)cc1
inactive: growth inhibition [1] -10.1% | growth inhibition [2] -24.7% | viability increase [3] -1.77% | viability [4] 94.5% | viability [5] 87.3% | inhibition [6] 2.17% | RAM network inhibition [7] 8.82%

Cc1cccc(-c2nc(CS(=O)CC(=O)NC3CCCC3)c(C)o2)c1 (stereo unspecified)
inactive: growth inhibition [1] 6.19% | growth inhibition [2] 1.96% | viability increase [3] -3.32% | viability [4] 94.5% | viability [5] 91.7% | inhibition [6] 3.42% | RAM network inhibition [7] 4.67%

N#CCCCSc1nnc(-c2ccc(Cl)cc2)n1-c1ccccc1
inactive: growth inhibition [1] -4.58% | growth inhibition [2] 9.62% | viability increase [3] -3.58% | viability [4] 83% | viability [5] 93% | inhibition [6] 1.34% | RAM network inhibition [7] 4.2%
